According to paper PMC3728914 (ACS medicinal chemistry letters, 2013):

Experiments:
[1] = test system: RPA70N-Rad9; details: cited from earlier work
[2] = test system: RPA70N-p53; details: cited from earlier work
[3] = target: full length heterotrimeric RPA (Homo sapiens, UniProt P27694); assay: Electrophoresis mobility shift assay; type: binding; details: EMSA, concentrations up to 100 μM
[4] = target: T1, RPA70N (Homo sapiens, UniProt P27694); assay: Fluorescence polarization anisotropy; type: binding; details: for ligand efficiency: from FPA Kd
Procedure, shortened: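 Displacement of a FITC-labelled ATRIP-derived peptide from RPA70N was read as fluorescence polarization anisotropy. Compounds were titrated to give dose-dependent anisotropy changes, from which IC50 was determined. Kd was calculated from IC50 with the Cheng–Prusoff equation and reported as the average of n = 2.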

[5] = target: T1, RPA70N; assay: NMR; type: binding; details: initial fragment hits
[6] = test system: DNA-binding domain of RPA; details: in vitro; cited from earlier work

SMILES: CC(C)C1=C[C@]23CC[C@@H]4[C@](C)(CCC[C@@]4(C)C(=O)O)[C@H]2C[C@@H]1[C@@H](C(=O)O)[C@@H]3C(=O)O [Compound 2, fumaropimaric acid]
- disruption of RPA70N-Rad9 interaction [1]: disrupt both RPA70N-Rad9 and RPA70N-p53 interactions
- disruption of RPA70N-p53 interaction [2]: disrupt both RPA70N-Rad9 and RPA70N-p53 interactions

SMILES: O=C(O)c1sc2cc(-n3c(S)nnc3-c3ccc(Br)c(Cl)c3)ccc2c1Cl [Compound 14n]
- disruption of RPA-ssDNA interactions [3]: Neither 14q nor 14n showed evidence of disrupting RPA-ssDNA interactions

SMILES: O=C(O)c1sc2cc(-n3c(S)nnc3-c3ccccc3)ccc2c1Cl [Compound 5]
- ligand efficiency [4]: 0.22

SMILES: O=C(O)c1sc2cc(-n3c(S)nnc3-c3ccc(Cl)c(Cl)c3)ccc2c1Cl [Compound 14q]
- disruption of RPA-ssDNA interactions [3]: Neither 14q nor 14n showed evidence of disrupting RPA-ssDNA interactions

SMILES: Clc1ccc(-c2nnn[nH]2)cc1 [Compound 4]
- ligand efficiency (LE) [5]: 0.32

SMILES: O=C(O)c1cc2ccc(-n3c(S)nnc3-c3cccc(Oc4ccccc4)c3)cc2s1 [Compound 13e]
- ligand efficiency [4]: 0.17

SMILES: CCOc1ccc2cc(C3CN(C(=O)CCC(=O)O)N=C3c3ccc(Br)cc3)c(Cl)nc2c1 (centres unmarked) [Compound 1, reference compound]
- inhibition of the RPA70N-ATRIP interaction ([4]; FPA assay): did not inhibit
- disruption of RPA interaction with DNA [6]: disrupts its interaction with DNA

SMILES: O=C(O)c1sc2cc(-n3c(S)nnc3-c3cccc(Oc4ccccc4)c3)ccc2c1Cl [Compound 14d]
- ligand efficiency [4]: 0.18

SMILES: O=C(O)c1sc2cc(Cl)ccc2c1Cl [Compound 3]
- ligand efficiency (LE) [5]: 0.32
